# Data taken from ChEMBL document CHEMBL4831540, “Discovery of Aficamten (CK-274), a Next-Generation Cardiac Myosin Inhibitor for the Treatment of Hypertrophic Cardiomyopathy” (J Med Chem, 2021).
# Experiments:
# [1] = Inhibition of full-length myosin ATPase activity in bovine cardiac myofibrils; type: subcellular, Bos taurus, Heart
# Procedure, shortened: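 Bovine cardiac myofibril ATPase assay run at a calcium level giving 75% of maximal activity.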
# [2] = Metabolic stability in rat liver microsomes assessed as intrinsic clearance measured upto 90mins by HPLC/MS/MS analysis; type: ADME, Microsome; conditions: read-out: CLH
# [3] = Metabolic stability in human liver microsomes assessed as intrinsic clearance measured upto 90mins by HPLC/MS/MS analysis; type: ADME, Microsome; conditions: read-out: CLH
# [4] = Clearance in Sprague-Dawley rat at 0.5 mg/kg; type: ADME, organism-based; conditions: in vivo
# [5] = Clearance in Sprague-Dawley rat at 1 mg/kg; type: ADME, organism-based; conditions: in vivo
# Procedure, shortened: (§1)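 Rat PK with iv and po administration at 1 mg/kg. Clearance and half-life came from the iv arm, and bioavailability from the iv/po comparison.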
# [6] = Volume of distribution at steady state in mouse at 0.5 mg/kg, iv; type: ADME, organism-based; conditions: in vivo, read-out: Vdss
# Procedure, shortened: (§2)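 Single iv or oral doses in male animals, 3 per group except dog iv (2 animals). Plasma concentration–time profiles gave Cmax, tmax, AUC0–t, clearance, steady-state volume of distribution, half-life and bioavailability.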
# [7] = Half life in mouse at 0.5 mg/kg, iv; type: ADME, organism-based; conditions: in vivo
# Procedure, shortened: (§3)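 Multi-species PK study in male animals, n = 3 per group (dog IV arm n = 2). Iv and oral dosing with plasma concentration–time profiles yielding Cmax, tmax, AUC0–t, CL, Vss, t1/2 and F.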
# [8] = Cmax in mouse at 1 mg/kg, po; type: ADME, organism-based; set-up: route oral, dose 1 mg/kg; conditions: in vivo; procedure, shortened: as §3
# [9] = Tmax in mouse at 1 mg/kg, po; type: ADME, organism-based; conditions: in vivo; procedure, shortened: as §2
# [10] = AUC (0 to t) in mouse at 1 mg/kg, po; type: ADME, organism-based; set-up: dose 1 mg/kg; conditions: in vivo; procedure, shortened: as §3
# [11] = Oral bioavailability in mouse at 1 mg/kg; type: ADME, organism-based; conditions: in vivo; procedure, shortened: as §2
# [12] = Clearance in Sprague-Dawley rat at 1 mg/kg, iv; type: ADME, organism-based; conditions: in vivo; procedure, shortened: as §1
# [13] = Tmax in Sprague-Dawley rat at 2 mg/kg, po; type: ADME, organism-based; conditions: in vivo; procedure, shortened: as §2
# [14] = Half life in Sprague-Dawley rat at 2 mg/kg, po; type: ADME, organism-based; conditions: in vivo; procedure, shortened: as §3
# [15] = Cmax in Sprague-Dawley rat at 3 mg/kg, po; type: ADME, organism-based; set-up: route oral, dose 3 mg/kg; conditions: in vivo
# [16] = AUC (0 to t) in Sprague-Dawley rat at 8 mg/kg, po; type: ADME, organism-based; set-up: dose 8 mg/kg; conditions: in vivo; procedure, shortened: as §3
# [17] = Half life in Sprague-Dawley rat at 8 mg/kg, po; type: ADME, organism-based; conditions: in vivo; procedure, shortened: as §3
# [18] = Half life in Beagle dog at 1 mg/kg, iv; type: ADME, organism-based, Canis lupus familiaris; conditions: in vivo; procedure, shortened: as §3
# [19] = Cmax in Beagle dog at 1 mg/kg, po; type: ADME, organism-based, Canis lupus familiaris; set-up: route oral, dose 1 mg/kg; conditions: in vivo; procedure, shortened: as §3
# [20] = Tmax in Beagle dog at 1 mg/kg, po; type: ADME, organism-based, Canis lupus familiaris; conditions: in vivo; procedure, shortened: as §2
# [21] = Half life in Beagle dog at 1 mg/kg, po; type: ADME, organism-based, Canis lupus familiaris; conditions: in vivo; procedure, shortened: as §3
# [22] = AUC (0 to t) in cynomolgus monkey at 1 mg/kg, iv; type: ADME, organism-based, Macaca fascicularis; set-up: dose 1 mg/kg; conditions: in vivo; procedure, shortened: as §3
# [23] = Volume of distribution at steady state in cynomolgus monkey at 1 mg/kg, iv; type: ADME, organism-based, Macaca fascicularis; conditions: in vivo, read-out: Vdss; procedure, shortened: as §2
# [24] = Half life in cynomolgus monkey at 1 mg/kg, iv; type: ADME, organism-based, Macaca fascicularis; conditions: in vivo; procedure, shortened: as §3
# [25] = Cmax in cynomolgus monkey at 1 mg/kg, po; type: ADME, organism-based, Macaca fascicularis; set-up: route oral, dose 1 mg/kg; conditions: in vivo; procedure, shortened: as §3
# [26] = Tmax in cynomolgus monkey at 1 mg/kg, po; type: ADME, organism-based, Macaca fascicularis; conditions: in vivo; procedure, shortened: as §2
# [27] = Oral bioavailability in cynomolgus monkey at 1 mg/kg; type: ADME, organism-based, Macaca fascicularis; conditions: in vivo; procedure, shortened: as §2
# Rattus norvegicus [28] = assay: Anti-hypertrophic cardiomyopathy in po dosed Sprague-Dawley rat assessed as reduction in fractional shortening measured upto 24 hrs by echocardiography; type: functional, organism-based
# Procedure, shortened: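 Normal Sprague–Dawley rats were given single oral doses of 0.5–4 mg/kg. Left ventricular dimensions and fractional shortening were measured by echocardiography at selected time points over 24 h, relative to vehicle treatment.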
# [29] = Ratio of IC50 to IC10 for anti-hypertrophic cardiomyopathy in po dosed Sprague-Dawley rat assessed as reduction in fractional shortening measured upto 24 hrs by echocardiography; type: functional; conditions: time hrs <=24
# Procedure, shortened: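 Sprague–Dawley rats received single oral doses from 0.5 to 4 mg/kg. LV dimensions and fractional shortening were read by echocardiography at set times over 24 h, with blood drawn at each reading for compound level. Concentrations giving 50% and 10% FS reduction were derived, and their IC50/IC10 ratio was calculated.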
# Rattus norvegicus [30] = assay: Anti-hypertrophic cardiomyopathy in po dosed Sprague-Dawley rat assessed as reduction in fractional shortening by measuring free concentration measured upto 24 hrs by echocardiography; type: functional; conditions: time hrs <=24
# Procedure, shortened: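 Sprague–Dawley rats received single oral doses of 0.5–4 mg/kg, with fractional shortening measured by echocardiography over 24 h. Blood was sampled at each echo time point. Plasma levels were converted to free concentrations using rat plasma protein binding, and free IC10 and IC50 were derived from the FS reduction–concentration relationship.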
# [31] = Plasma protein binding in Beagle dog assessed as unbound fraction; type: ADME, Canis lupus familiaris
# Cytochrome P450 1A2 = target: T1, Cytochrome P450 1A2 (Homo sapiens, UniProt P05177); assay: Inhibition of CYP1A2 in human liver microsomes assessed as phenacetin O-deethylation reaction incubated for 30 mins in presence of NADP by LC-MS/MS analysis; type: ADME
# T1 sequence (P05177 whole entry): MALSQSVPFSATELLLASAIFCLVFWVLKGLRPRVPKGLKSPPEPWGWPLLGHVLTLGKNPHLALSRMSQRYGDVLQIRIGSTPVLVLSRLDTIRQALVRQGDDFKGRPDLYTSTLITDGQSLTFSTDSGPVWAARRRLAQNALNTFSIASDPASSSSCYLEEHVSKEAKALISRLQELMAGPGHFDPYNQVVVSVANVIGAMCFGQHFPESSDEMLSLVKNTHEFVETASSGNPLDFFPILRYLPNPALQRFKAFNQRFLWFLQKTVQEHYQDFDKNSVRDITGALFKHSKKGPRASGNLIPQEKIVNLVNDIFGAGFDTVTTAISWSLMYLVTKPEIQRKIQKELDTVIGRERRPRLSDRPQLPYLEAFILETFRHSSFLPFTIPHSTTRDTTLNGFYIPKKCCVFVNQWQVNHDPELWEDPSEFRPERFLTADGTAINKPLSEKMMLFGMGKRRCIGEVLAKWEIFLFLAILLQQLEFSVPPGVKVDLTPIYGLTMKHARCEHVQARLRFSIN
# Cytochrome P450 3A4 = Cytochrome P450 3A4 (Homo sapiens, UniProt P08684); assay: Inhibition of CYP3A4 in human liver microsomes incubated for 30 mins in presence of NADP by LC-MS/MS analysis
# Cytochrome P450 3A4, sequence (P08684 whole entry, looked up): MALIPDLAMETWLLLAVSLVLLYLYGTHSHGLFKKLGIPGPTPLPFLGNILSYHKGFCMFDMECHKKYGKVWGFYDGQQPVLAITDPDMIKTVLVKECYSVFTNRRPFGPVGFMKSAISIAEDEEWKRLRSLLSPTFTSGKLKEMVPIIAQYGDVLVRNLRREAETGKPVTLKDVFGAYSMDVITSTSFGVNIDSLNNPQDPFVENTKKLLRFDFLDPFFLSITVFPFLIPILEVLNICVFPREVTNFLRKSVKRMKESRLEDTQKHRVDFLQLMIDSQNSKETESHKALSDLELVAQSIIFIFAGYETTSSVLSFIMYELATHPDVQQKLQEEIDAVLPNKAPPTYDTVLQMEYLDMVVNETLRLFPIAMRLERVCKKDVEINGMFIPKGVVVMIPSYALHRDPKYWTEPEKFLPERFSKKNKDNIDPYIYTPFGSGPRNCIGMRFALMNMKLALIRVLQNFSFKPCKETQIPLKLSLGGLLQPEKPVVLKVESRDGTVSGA
smiles,measurement,setting,value
CCc1nc(-c2ccc3c(c2)CC[C@H]3NC(=O)c2cnn(C)c2)no1 [AFICAMTEN],IC50,[1],1.4 µM
same,CLint scaled,[2],< 21 mL/min/kg
same,CLint scaled,[3],< 11 mL/min/kg
same,clearance,[4],2 mL/min/kg
same,clearance,[5],2.1 mL/min/kg
same,Vd,[6],3.14 L/kg
same,half-life,[7],4.5 h
same,Cmax,[8],268 ng/mL
same,Tmax,[9],0.25 h
same,AUC(0-t),[10],1830 ng·h/mL
same,bioavailability,[11],98%
same,clearance,[12],2.1 mL/min/kg
same,Tmax,[13],0.92 h
same,half-life,[14],2.6 h
same,Cmax,[15],3170 ng/mL
same,AUC(0-t),[16],53700 ng·h/mL
same,half-life,[17],3.3 h
same,half-life,[18],33.8 h
same,Cmax,[19],245 ng/mL
same,Tmax,[20],0.33 h
same,half-life,[21],28.7 h
same,AUC(0-t),[22],1340 ng·h/mL
same,Vd,[23],7.76 L/kg
same,half-life,[24],8.1 h
same,Cmax,[25],65 ng/mL
same,Tmax,[26],1.17 h
same,bioavailability,[27],41%
same,IC10,"Rattus norvegicus [28]; Rattus norvegicus, Sprague-Dawley, 24 h",0.8 µM
same,IC50,Rattus norvegicus [28]; time hrs <=24,7.9 µM
same,Ratio,[29],9.9
same,IC10,Rattus norvegicus [30],0.0144 µM
same,fraction unbound,[31],0.251
same,IC50,Cytochrome P450 1A2,> 100 µM
same,IC50,Cytochrome P450 3A4,> 100 µM
